Measured values from ChEMBL document CHEMBL3259728, “Design, synthesis and biological evaluation of some novel substituted quinazolines as antitumor agents” (2014).

Key:
Assay type in all cases: functional
Malme-3M = assay: Growth inhibition of human MALME-3M cells assessed as cell growth at 10^-4 M after 48 hrs by SRB assay; settings: read-out: Activity
K562 [1] = assay: Growth inhibition of human K562 cells assessed as cell growth at 10^-8 M after 48 hrs by SRB assay; settings: K562, 48 h, read-out: Activity
SW-620 = assay: Cytotoxicity against human SW620 cells after 48 hrs by SRB assay; settings: SW-620, 48 h
How it was run: (§1)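 NCI 60-cell-line panel of human tumour lines from nine cancer types. Continuous 48 h exposure at five 10-fold dilutions from 10^-4 to 10^-8 M, with 5-FU as positive control. SRB protein stain read spectrophotometrically at time zero, untreated control and each concentration. GI50, TGI and LC50 were derived from the [(Ti−Tz)/(C−Tz)]×100 growth relations, and out-of-range values are given as > or < the tested limits.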

CAKI-1 [2] = assay: Cytotoxicity against human CAKI-1 cells after 48 hrs by SRB assay; settings: CAKI-1, 48 h; how it was run: as §1
HCT-116 [3] = assay: Growth inhibition of human HCT116 cells assessed as cell growth at 10^-4 M after 48 hrs by SRB assay; settings: HCT-116, 48 h, read-out: Activity
[4] = Growth inhibition of human MOLT4 cells assessed as cell growth at 10^-4 M after 48 hrs by SRB assay; settings: MOLT-4, 48 h, read-out: Activity
[5] = Growth inhibition of human HOP92 cells assessed as cell growth at 10^-7 M after 48 hrs by SRB assay; settings: HOP-92, 48 h, read-out: Activity
RPMI-8226 = assay: Growth inhibition of human RPMI8226 cells assessed as cell growth at 10^-7 M after 48 hrs by SRB assay; settings: RPMI-8226, 48 h, read-out: Activity
K562 [6] = assay: Growth inhibition of human K562 cells assessed as cell growth at 10^-7 M after 48 hrs by SRB assay; settings: K562, 48 h, read-out: Activity
[7] = Cytotoxicity against human OVCAR3 cells after 48 hrs by SRB assay; settings: OVCAR-3, 48 h; how it was run: as §1
NCI-H23 = assay: Growth inhibition of human NCI-H23 cells assessed as cell growth at 10^-4 M after 48 hrs by SRB assay; settings: NCI-H23, 48 h, read-out: Activity
[8] = Growth inhibition of human HCT15 cells assessed as cell growth at 10^-8 M after 48 hrs by SRB assay; settings: HCT-15, 48 h, read-out: Activity
SK-MEL-5 = assay: Cytotoxicity against human SK-MEL-5 cells after 48 hrs by SRB assay; settings: SK-MEL-5, 48 h; how it was run: as §1
U-251 = assay: Growth inhibition of human U251 cells assessed as cell growth at 10^-6 M after 48 hrs by SRB assay; settings: U-251, 48 h, read-out: Activity
CAKI-1 [9] = assay: Growth inhibition of human CAKI-1 cells assessed as cell growth at 10^-8 M after 48 hrs by SRB assay; settings: CAKI-1, 48 h, read-out: Activity
How it was run: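 Five-dose NCI panel protocol. Each dose (10^-4 to 10^-8 M, 10-fold steps) was given as 48 h continuous exposure, and protein was measured by SRB staining. Percentage growth at each level is [(Ti−Tz)/(C−Tz)]×100, where Tz is time-zero absorbance and C is untreated control.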

[10] = Growth inhibition of human SF539 cells assessed as cell growth at 10^-8 M after 48 hrs by SRB assay; settings: SF-539, 48 h, read-out: Activity
HT-29 = assay: Growth inhibition of human HT-29 cells assessed as cell growth at 10^-5 M after 48 hrs by SRB assay; settings: HT-29, 48 h, read-out: Activity
KM12 = assay: Growth inhibition of human KM12 cells assessed as cell growth at 10^-6 M after 48 hrs by SRB assay; settings: KM12, 48 h, read-out: Activity
[11] = Growth inhibition of human UO31 cells assessed as cell growth at 10^-7 M after 48 hrs by SRB assay; settings: UO-31, 48 h, read-out: Activity
[12] = Growth inhibition of human EKVX cells assessed as cell growth at 10^-6 M after 48 hrs by SRB assay; settings: read-out: Activity
[13] = Growth inhibition of human UACC257 cells assessed as cell growth at 10^-8 M after 48 hrs by SRB assay; settings: UACC-257, 48 h, read-out: Activity
HCT-116 [14] = assay: Growth inhibition of human HCT116 cells assessed as cell growth at 10^-6 M after 48 hrs by SRB assay; settings: HCT-116, 48 h, read-out: Activity
ACHN = assay: Cytotoxicity against human ACHN cells after 48 hrs by SRB assay; how it was run: as §1
[15] = Growth inhibition of human Hs578T cells assessed as cell growth at 10^-6 M after 48 hrs by SRB assay; settings: Hs-578T, read-out: Activity
[16] = Cytotoxicity against human UACC62 cells after 48 hrs by SRB assay; settings: UACC-62, 48 h
How it was run: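 NCI 60-cell-line panel, 48 h continuous exposure to five 10-fold dilutions from 10^-4 to 10^-8 M. SRB protein staining was read spectrophotometrically, with time-zero, untreated-control and treated absorbances. GI50, TGI and LC50 were derived from the percentage-growth formulas. Values outside the tested range are expressed as more or less than the maximum or minimum concentration.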

LOX IMVI = assay: Cytotoxicity against human LOXIMVI cells after 48 hrs by SRB assay; how it was run: as §1
[17] = read-out: LC50 (the source's name)
[18] = read-out: pLC50 (the source's name) (converted)

For `Cc1ccc(-c2nc3ccc(Cl)cc3c(=O)n2/N=C/c2ccccc2)cc1`, the growth at 100 µM (Malme-3M) was 42%, the growth at 0.01 µM (K562 [1]) was 96% and the GI50 (SW-620; read-out: GI50) was > 100 µM. For the same compound, the CC50 (SW-620; [17]) was > 100 µM, the TGI (SW-620; read-out: TGI) was > 100 µM and the GI50 (SW-620; read-out: pGI50 (converted)) was > 100 µM. For the same compound, the CC50 (SW-620; [18]) was > 100 µM, the TGI (SW-620; read-out: pTGI) was > 100 µM and the GI50 (CAKI-1 [2]; read-out: GI50) was 4.82 µM. For the same compound, the CC50 (CAKI-1 [2]; [17]) was > 100 µM, the TGI (CAKI-1 [2]; read-out: TGI) was > 100 µM and the GI50 (CAKI-1 [2]; read-out: pGI50 (converted)) was 4.79 µM. The CC50 (CAKI-1 [2]; [18]) was > 100 µM, the TGI (CAKI-1 [2]; read-out: pTGI) was > 100 µM and the growth at 100 µM (HCT-116 [3]) was 21%. For the same compound, the growth at 100 µM [4] was 56%, the growth at 0.1 µM [5] was 89% and the growth at 0.1 µM (RPMI-8226) was 94%. The growth at 0.1 µM (K562 [6]) was 97%, the GI50 ([7]; read-out: GI50) was 5.44 µM and the CC50 [7, 17] was > 100 µM. For the same compound, the TGI ([7]; read-out: TGI) was > 100 µM, the GI50 ([7]; read-out: pGI50 (converted)) was 5.5 µM and the CC50 [7, 18] was > 100 µM. For the same compound, the TGI ([7]; read-out: pTGI) was > 100 µM, the growth at 100 µM (NCI-H23) was 51% and the growth at 0.01 µM [8] was 92%. For the same compound, the GI50 (SK-MEL-5; read-out: GI50) was 20 µM, the CC50 (SK-MEL-5; [17]) was > 100 µM and the TGI (SK-MEL-5; read-out: TGI) was > 100 µM. The GI50 (SK-MEL-5; read-out: pGI50 (converted)) was 20 µM, the CC50 (SK-MEL-5; [18]) was > 100 µM and the TGI (SK-MEL-5; read-out: pTGI) was > 100 µM. The growth at 1 µM (U-251) was 93%, the growth at 0.01 µM (CAKI-1 [9]) was 89% and the growth at 0.01 µM [10] was 90%. For the same compound, the growth at 10 µM (HT-29) was 69%, the growth at 1 µM (KM12) was 91% and the growth at 0.1 µM [11] was 60%. The growth at 1 µM [12] was 76%, the growth at 0.01 µM [13] was 100% and the growth at 1 µM (HCT-116 [14]) was 87%. For the same compound, the GI50 (ACHN; read-out: GI50) was 0.627 µM, the CC50 (ACHN; [17]) was > 100 µM and the TGI (ACHN; read-out: TGI) was > 100 µM. For the same compound, the GI50 (ACHN; read-out: pGI50 (converted)) was 0.631 µM, the CC50 (ACHN; [18]) was > 100 µM and the TGI (ACHN; read-out: pTGI) was > 100 µM. For the same compound, the growth at 1 µM [15] was 84%, the GI50 ([16]; read-out: GI50) was 25.8 µM and the CC50 [16, 17] was > 100 µM. For the same compound, the TGI ([16]; read-out: TGI) was > 100 µM, the GI50 ([16]; read-out: pGI50 (converted)) was 25.7 µM and the CC50 [16, 18] was > 100 µM. For the same compound, the TGI ([16]; read-out: pTGI) was > 100 µM, the GI50 (LOX IMVI; read-out: GI50) was 70.1 µM and the CC50 (LOX IMVI; [17]) was > 100 µM. For the same compound, the TGI (LOX IMVI; read-out: TGI) was > 100 µM, the GI50 (LOX IMVI; read-out: pGI50 (converted)) was 70.8 µM and the CC50 (LOX IMVI; [18]) was > 100 µM. The TGI (LOX IMVI; read-out: pTGI) was > 100 µM.
